Beta apoptosis = beta cell apoptosis inhibition. protection from apoptosis, % (test concentration not listed). AID 435005. actives 0.8% (n = 300,000). INS-1E cytokine-induced death, ATP luminescence, 48 h; percent of positive-control rescue, neutral wells zero;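 active = Every replicate reaches about 75%, or at least half do and their mean reaches it too, limit read from the data; inconclusive = At least half of replicates reach the limit but their mean does not; inactive = Under half of replicates reach the limit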;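 note: 0% = cytokine-treated negative control wells and 100% = positive control rescue; higher means more ATP so stronger rescue from cytokine killing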
CSC inhib = cancer stem cell inhibition; actives 1.1% (n = 300,000); cancer stem cell-like cells viability, luminescence; inhibition, % at 7.5 µM; in the data active = inhibition above about 75%; inconclusive = no clear call, values can overlap the other calls; tested in HMLE shEcad cells
Calb FLC = affects C. albicans growth with fluconazole; C. albicans CaCi-2 (fluconazole-resistant clinical isolate) + fluconazole, Alamar Blue growth, 48 h; growth inhibition, % (no concentration beside the values); actives 0.57% (n = 300,000);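 active = growth inhibition above about 58% in most replicates, limit read from the data, passing the limit was not always enough; inconclusive = exactly half the replicates above a set limit; inactive = most replicates below a set limit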;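 note: all wells also contain fluconazole at 8 µg/ml as a sub-toxic cotreatment; 0% = median of DMSO wells and 100% = median of geldanamycin control wells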
H9c2 TAG inh = triacylglycerol accumulation inhibition; actives 0.66% (n = 230,000); H9c2 cells, Nile Red lipid (TAG) fluorescence; cells loaded with 200 µM oleic acid; inhibition, % at 12.5 µM;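 active = pattern-corrected inhibition of lipid staining of at least 50% with the nuclear-stain viability signal not falling by more than 50%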;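 note: 0% = DMSO wells and 100% = triacsin C control wells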
A1 inh = inhibitors of the anti-apoptotic protein A1, read as caspase activation; AID 2462; MEF A1-2A-BIM cells, Caspase-Glo 3/7 luminescence, 3 h; percent of clofoctol response, vehicle zero; actives 0.066% (n = 330,000); caspase activation, % (test concentration not listed);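 active = over half of replicate activation scores above 10%, or exactly half above 10 with the replicate mean above 10; inconclusive = replicate mean below 10 yet half the replicates above 10; inactive = over half of replicates below 10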
T cruzi repl = blocks replication of Trypanosoma cruzi; inhibition, % (no concentration beside the values); AID 1885; T. cruzi beta-gal in NIH3T3, luminescence, 90 h; actives 1.4% (n = 300,000);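 active = mean inhibition across valid replicates above about 55%, limit read from the data; inconclusive = mean below that limit but half or more replicates reach it; inactive = mean below it, under half of replicates reach it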;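 note: signal also drops with host cell toxicity which is not excluded here; 0% = plate median of DMSO wells and 100% = zero luminescence signal; higher percent means less beta-gal luminescence so fewer parasites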
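Assay system: NIH/3T3 host cells with β-galactosidase reporter T. cruzi; input: 5,000 host fibroblasts per well; compound: single 50 nL compound addition per well in DMSO; timing: ≥90 h infection period, 3 h prior cell attachment; measured by: GalScreen β-gal luminescence, detergent lysis, 60 min; evaluation: percent inhibition of parasite-derived β-gal signal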
* = called active by the depositor; ? = inconclusive; . = no result given. Compounds with a hit are over-represented: about 3.1% of the library has one in this group of screens.

SMILES	Beta apoptosis	CSC inhib	Calb FLC	H9c2 TAG inh	A1 inh	T cruzi repl
C/C(=N\NC(=O)c1cc2ccccc2cc1O)c1cccs1	2	54	48	.	-8	55*
COc1ccc(C)cc1NC(=O)CCNC(=O)Cn1cnc2ccccc2c1=O	3	29	-6	.	0	-8
Cc1ccc(NCC(=O)N/N=C\c2ccc([N+](=O)[O-])o2)cc1	19	-7	7	.	0	52
Cc1nc2ccccc2c(=O)n1/N=C/c1ccc(O)c(O)c1O	-5	-3	12	.	-1	9
CNc1ccccc1C(C)(C)c1cc(-c2cccc(OC)c2)no1	61	.	1	.	0	15
Cc1ccc(OCC(=O)Nc2ccc(S(=O)(=O)N(C)C3CCN(C)CC3)cc2)c(C)c1	11	48	10	2	0	61*
CC1(O)CC(c2ccc(Cl)cc2)=NN1C(=O)c1ccc([N+](=O)[O-])cc1 (stereo unspecified)	48	86*	95*	.	0	6
CCOC(=O)N1CCN(S(=O)(=O)N2CCCC(C(=O)NCc3cc(Br)ccc3OC)C2)CC1 (stereo unspecified)	.	.	.	-6	.	.
CC1CC(=O)c2c(cc3c(-c4c(O)cc(O)c5c(O)c6c(cc45)OC(C)CC6=O)c(O)cc(O)c3c2O)O1 (stereo unspecified)	98*	-1	-16	.	0	71*
Cc1cc(NC(=O)c2ccc(F)cc2F)n(-c2nc3ccccc3[nH]2)n1	16	-1	?	.	0	-9
S=C(NCCC(c1ccccc1)c1ccccc1)Nc1cccc(Cl)c1	-1	122*	-7	4	0	44
Cc1ccccc1NC(=O)CSc1nnc(C)c2ccccc12	-6	-10	-12	.	-1	10
COc1ccc(C(=O)/C=C2\C(=O)Nc3ccc(Br)cc32)cc1	.	.	.	-2	.	.
Cc1ccc(S(=O)(=O)/N=C2/NC(=O)/C(=C/c3ccc(Br)o3)S2)cc1	.	.	9	.	0	-8
CC(C)(C)n1nnnc1C(c1ccncc1)N1CCN(C2CCCCC2)CC1 (stereo unspecified)	-7	-12	-15	.	0	-25
CC(=O)N(C)Cc1ccc(C(=O)CSc2nnc(C3CC3)n2C2CC2)cc1	-1	1	.	-3	-1	.
O=C(Nc1ccc(Cl)cc1)N(Cc1cccnc1)Cc1ccco1	-1	2	-4	.	1	61*
CCOC(=O)c1c(NC(=O)c2cc(-c3ccc(Cl)s3)nc3ccccc23)sc(C(N)=O)c1C	77*	14	-6	.	0	-18
O=[N+]([O-])c1ccc(N2CCN(C(=S)Nc3ccc(F)cc3)CC2)cc1	76*	16	-17	-35	-1	-99
CCCCN1C(=O)C(=O)N(CC(=O)Nc2sc(C)c(C)c2C(=O)OC)C1=O	0	8	.	8	0	.
C=CCOc1ccc(/C=C2\SC(=S)N(NS(=O)(=O)c3ccc(C)cc3)C2=O)cc1	-3	41	88*	.	1	-3
COc1ccc(/C=C2\SC(=N)N(c3nccs3)C2=O)cc1OC	58	77*	3	-1	-1	58*
O=C(CNC(=O)c1ccco1)N/N=C/c1ccc(C(=O)O)cc1	-2	.	-5	.	0	-21
Oc1ccccc1C(Nc1nccs1)c1ccc2cccnc2c1O (stereo unspecified)	87*	138*	95*	52*	-1	63*
CC(C)OC(=O)C(=O)NNc1ccccc1	-3	99*	129*	.	0	58*
SMILES	Beta apoptosis	CSC inhib	Calb FLC	H9c2 TAG inh	A1 inh	T cruzi repl
COc1ccccc1C1c2ccc3ccccc3c2Oc2ncn(CCCO)c(=N)c21 (stereo unspecified)	13	17	19	.	0	41
CC(NC(=O)C1CCN(c2nnc(N3CCCC3=O)s2)CC1)c1ccccc1 (stereo unspecified)	2	-1	-12	6	0	-5
COC(=O)c1cc(C(=O)OCC(=O)c2ccc3c(c2)NC(=O)CO3)cc([N+](=O)[O-])c1	.	.	.	11	.	.
CN(C)CCN(C(=O)/C=C/c1cccs1)c1nc2c(F)cc(F)cc2s1	25	0	-19	.	17*	34
Nc1c(C(=O)Nc2ccc3c(c2)OCCO3)nnn1Cc1cccc(Br)c1	2	77*	-1	11	-2	-8
COc1ccc2oc(C(=O)NC3(C)CCS(=O)(=O)C3)c(C)c2c1 (stereo unspecified)	-1	6	1	9	1	4
N#C/C(=C\c1c(Cl)cccc1Cl)c1nn(-c2ccccc2)c(-n2cccc2)c1C#N	26	64	4	14	-1	59*
Cc1cccc(/C=N\NC(=O)c2ccc(Cl)cc2)c1O	96*	-13	2	9	-1	64*
CCCc1c(-c2ccc(O)cc2)nn(-c2ccc(O)cc2)c1-c1ccc(O)cc1	-1	84*	.	-21	2	-4
CC1CC1C(=O)Nc1ccc(S(=O)(=O)N2CCCCC2)cc1 (stereo unspecified)	.	.	.	-15	.	.
CC1=C(C(N)=O)C(c2ccc(C)o2)C(C(N)=O)=C(C)N1	-1	3	71*	-3	0	-4
COc1cc2cnc(-c3ccccc3)c(-c3cccc(C(F)(F)F)c3)c2cc1OC	4	128*	.	-8	?	.
CCN(CC)CCNC(=O)c1ccc2c(c1NCCO)C(=O)c1ccccc1C2=O	116*	55	-4	118	-1	9
COc1cccc(-c2nn(-c3ccccc3)cc2/C=C(/NC(=O)c2ccccc2)C(=O)O)c1	-1	-2	5	-11	0	-6
CN1CCN(NC(=O)c2cn(-c3ccccc3)nc2-c2cccc(Br)c2)CC1	7	21	5	-4	0	56*
Cc1cccc(C=Nc2ccccc2C(N)=O)c1	8	-1	-11	.	-4	-11
CC(=O)N1N=C(c2ccccc2)OC1c1ccc([N+](=O)[O-])s1 (stereo unspecified)	-10	-10	-14	-2	1	84*
CC(=O)c1ccc(NC(=O)COC(=O)c2c3c(nc4ccccc24)/C(=C\c2cccs2)CCC3)cc1	3	117*	-5	.	0	43
COc1ccc(Nc2c3c(nc4ccccc24)CCC3)c(OC)c1	15	15	-2	.	-1	30
CCOc1ccc(CN2CCCC(CNC(=O)c3ccc(F)cc3)C2)cc1CO (stereo unspecified)	-17	3	-12	.	0	62*
O=C(c1cccc(S(=O)(=O)Nc2ccccc2Cl)c1)N1CCN(c2ccccc2O)CC1	9	.	.	0	2	.
COc1ccccc1C(=O)NNC(=O)c1cccc(C)c1	.	-7	-3	1	-4	-1
Cc1cccc2cc(C(c3nnnn3C(C)(C)C)N(Cc3ccco3)CC3CCCO3)c(=O)[nH]c12 (stereo unspecified)	-6	-8	9	.	0	3
CCn1c(=NC(=O)CCS(=O)(=O)c2ccccc2)sc2cccc(OC)c21	87*	-6	14	-14	0	?
